Where only a bound is given, the exact number is not on record here.

Chain of Beta-lactamase (Pseudomonas aeruginosa (strain ATCC 15692 / PAO1 / 1C / PRS 101 / LMG12228)) (P24735 27-397 limits assumed): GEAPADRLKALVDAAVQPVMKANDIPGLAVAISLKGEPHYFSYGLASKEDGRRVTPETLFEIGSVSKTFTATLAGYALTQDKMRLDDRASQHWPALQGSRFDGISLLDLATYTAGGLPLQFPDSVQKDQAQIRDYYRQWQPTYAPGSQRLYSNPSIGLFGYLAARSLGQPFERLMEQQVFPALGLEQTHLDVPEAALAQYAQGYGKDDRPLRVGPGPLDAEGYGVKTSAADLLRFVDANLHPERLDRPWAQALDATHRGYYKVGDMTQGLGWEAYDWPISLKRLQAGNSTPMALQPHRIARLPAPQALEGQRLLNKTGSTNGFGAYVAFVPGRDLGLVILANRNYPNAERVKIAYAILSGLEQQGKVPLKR
Chain of Beta-lactamase (P24735 whole entry): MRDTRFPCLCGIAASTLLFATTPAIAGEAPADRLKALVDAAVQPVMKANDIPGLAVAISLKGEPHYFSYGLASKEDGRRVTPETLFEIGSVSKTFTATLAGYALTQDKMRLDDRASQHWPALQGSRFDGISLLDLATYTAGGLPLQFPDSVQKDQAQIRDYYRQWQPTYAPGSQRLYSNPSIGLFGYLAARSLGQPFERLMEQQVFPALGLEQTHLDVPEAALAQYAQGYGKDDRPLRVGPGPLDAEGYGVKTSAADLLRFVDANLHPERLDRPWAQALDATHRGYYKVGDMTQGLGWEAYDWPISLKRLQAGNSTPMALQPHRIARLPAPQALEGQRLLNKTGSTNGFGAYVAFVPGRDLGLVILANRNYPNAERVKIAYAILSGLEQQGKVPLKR

For the first experiment, the system named is Pseudomonas aeruginosa. Briefly: Antimicrobial activity against Pseudomonas aeruginosa CL5701 infected in mouse spleen assessed as reduction in colony forming unit at 2.5 mg/kg qid for 1 hr administered after 1.25 hrs of infusion. The format is functional. A digest of the protocol:
(§1)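 In vivo P. aeruginosa CL5701 infection: imipenem/cilastatin 2.5 mpk given with the BLI at 2.35 or 4.7 mpk, by 1.25 h infusion QID for 1 day. Bacterial CFU counted in the spleen and expressed as log reduction relative to imipenem/cilastatin alone.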
Consider `O=C(N[C@H]1CCCNCC1)N1CC[C@@H]2[C@H]1C(=O)N2S(=O)(=O)O`, for which the log10cfu is reported as 4.6.

A further experiment has as its target Beta-lactamase (Pseudomonas aeruginosa (strain ATCC 15692 / PAO1 / 1C / PRS 101 / LMG12228), UniProt P24735). The experiment is described as follows: Inhibition of Pseudomonas aeruginosa beta lactamase AmpC by spectrophotometry. A digest of the protocol: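 Nitrocefin hydrolysis by P. aeruginosa AmpC, enzyme and substrate in 100 mM KH2PO4 pH 7 with 0.005% BSA. Inhibitor serially diluted from DMSO and preincubated with AmpC 40 min at room temperature. Substrate then added for a further 40 min, quenched with 2.5 N acetic acid, absorbance read at 492 nm. IC50 taken from semi-log plots of inhibition versus concentration.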
Take `O=C(NC1CCCCNCCC1)N1CC[C@@H]2[C@H]1C(=O)N2S(=O)(=O)O` (stereo in doubt; 13) [listing 1 of 2 here]: the IC50 (as a rule, the concentration needed to halve the response being measured) came to 4 µM.

As for `O=C(N[C@H]1CCCCNC1)N1CC[C@@H]2[C@H]1C(=O)N2S(=O)(=O)O`, the half-inhibitory concentration (IC50) worked out at 1.9 µM.

As for `O=C(N[C@H]1CCCNCC1)N1CC[C@@H]2[C@H]1C(=O)N2S(=O)(=O)O`, half-maximal inhibition (IC50) was put at 1 µM.

`O=C(NC1CCCCNCCC1)N1CC[C@@H]2[C@H]1C(=O)N2S(=O)(=O)O` (stereo in doubt; 14) [listing 1 of 2 here] had an IC50 of 5 µM.

In the case of `O=C(NC1CCCNCCC1)N1CC[C@@H]2[C@H]1C(=O)N2S(=O)(=O)O`, half-maximal inhibition (IC50) was put at 3.4 µM.

In turn, `O=C(NC1CNCCNC1)N1CC[C@@H]2[C@H]1C(=O)N2S(=O)(=O)O` came in with an IC50 of 17 µM.

In turn, `O=C1NCCCC[C@@H]1NC(=O)N1CC[C@@H]2[C@H]1C(=O)N2S(=O)(=O)O` had an IC50 of 0.8 µM.

Another experiment has as its target Beta-lactamase (Pseudomonas aeruginosa (strain ATCC 15692 / PAO1 / 1C / PRS 101 / LMG12228)) (UniProt P24735). The experiment is described as follows: Inhibition of Pseudomonas aeruginosa CL5701 beta lactamase AmpC assessed as concentration required to reduce imipenem MIC.
Consider `O=C(NC1CCCCCC1)N1CC[C@@H]2[C@H]1C(=O)N2S(=O)(=O)O`, for which the Activity is greater than 100 µM.

With `O=C(N[C@@H]1CCCNCC1)N1CC[C@@H]2[C@H]1C(=O)N2S(=O)(=O)O`, the Activity stood at 25 µM.

In the case of `O=C(N[C@H]1CNCCOC1)N1CC[C@@H]2[C@H]1C(=O)N2S(=O)(=O)O`, the Activity was determined as 50 µM.

As to `O=C(N[C@@H]1CNCCOC1)N1CC[C@@H]2[C@H]1C(=O)N2S(=O)(=O)O`, the Activity is 25 µM.

As for `O=C(NC1CCCCNCCC1)N1CC[C@@H]2[C@H]1C(=O)N2S(=O)(=O)O` (stereo in doubt; 13) [listing 2 of 2 here], the Activity was greater than 100 µM.

Regarding `O=C(NC1CCNCC1)N1CC[C@@H]2[C@H]1C(=O)N2S(=O)(=O)O`, the Activity is 21 µM.

For the compound `O=C(N[C@H]1CCCCNC1)N1CC[C@@H]2[C@H]1C(=O)N2S(=O)(=O)O`, the Activity turned out to be 50 µM.

As to `O=C(NC1CCCCNCCC1)N1CC[C@@H]2[C@H]1C(=O)N2S(=O)(=O)O` (stereo in doubt; 14) [listing 2 of 2 here], the Activity was greater than 100 µM.

With `O=C(N[C@H]1CCCNCC1)N1CC[C@@H]2[C@H]1C(=O)N2S(=O)(=O)O`, the Activity is 9.4 µM.

With `O=C(NC1CCCCNCC1)N1CC[C@@H]2[C@H]1C(=O)N2S(=O)(=O)O` (stereo in doubt; 12), the Activity is greater than 100 µM.

As for `O=C(NC1CCCCNCC1)N1CC[C@@H]2[C@H]1C(=O)N2S(=O)(=O)O` (single isomer, unassigned), the Activity was 12.5 µM.

On to `O=C(NC1CCCNCCC1)N1CC[C@@H]2[C@H]1C(=O)N2S(=O)(=O)O`, for which the Activity was 25 µM.

Take `O=C(NC1CNCCNC1)N1CC[C@@H]2[C@H]1C(=O)N2S(=O)(=O)O`: the Activity was 100 µM.

`O=C1NCCCC[C@@H]1NC(=O)N1CC[C@@H]2[C@H]1C(=O)N2S(=O)(=O)O`: the Activity was greater than 100 µM.

The next experiment relates to Pseudomonas aeruginosa. The experiment is described as follows: Antimicrobial activity against Pseudomonas aeruginosa CL5701 infected in mouse spleen assessed as reduction in colony forming unit at 2.35 mg/kg qid for 1 hr administered after 1.25 hrs of infusion. In kind it is functional. A digest of the protocol:
as §1
In the case of `O=C(N[C@H]1CCCNCC1)N1CC[C@@H]2[C@H]1C(=O)N2S(=O)(=O)O`, the log10cfu came to 4.6.

The subject of the next experiment is Pseudomonas aeruginosa. The experiment is described as follows: Antimicrobial activity against Pseudomonas aeruginosa CL5701 infected in mouse spleen assessed as reduction in colony forming unit at 4.7 mg/kg qid for 1 hr administered after 1.25 hrs of infusion. In kind it is functional. Summed up:
as §1
In the case of `O=C(NC1CCNCC1)N1CC[C@@H]2[C@H]1C(=O)N2S(=O)(=O)O`, the log10cfu worked out at 4.7.
